By IC50 is commonly meant the concentration needed to halve the response being measured.

A short description of assay [1]: Cytotoxicity against vinblastine resistant human KBV1 cells after 48 hrs in presence of 100 nM vinblastine by SRB method. The format is functional, cell-based. The conditions noted are these: KB-V1, 48 h. In short, it runs like this:
(§1)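 KB-3-1 and KB-V1 cells grown in DMEM with 2 mM L-glutamine and 10% heat-inactivated FCS at 37 °C, 5% CO2. KB-V1 kept under VLB. 2.5-5.0×10^3 cells/well seeded in 5% FCS medium, attached overnight, then exposed to compound for 48 h. Vehicle was DMSO or MeOH, final <0.5%. Read by SRB: TCA fixation, 0.4% SRB stain, Tris solubilization, absorbance at 570 nm. Mean ± S.D. of two experiments.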

The test system of assay [2] is KB-V1. As to the kind of experiment: Reversal of P-glycoprotein-mediated multidrug resistance assessed as ratio of taxol IC50 for drug-resistant human KB-V1 cells to taxol IC50 for human drug-sensitive KB-3-1 cells at 10 uM after 48 hrs by SRB method. The format is cell-based. Summed up:
(§2)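 KB-3-1 and resistant KB-V1 cells seeded overnight, then treated for 48 h with a concentration range of adriamycin, vinblastine or taxol plus 10 μM modulator. Growth read by SRB at 570 nm and IC50 taken against vehicle controls. Relative resistance = IC50 in KB-V1 / IC50 in KB-3-1.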
For orientation: In SRB staining, fixed cells bind dye roughly in proportion to their protein.

Assay [3] can be described thus: Cytotoxicity against vinblastine resistant human KBV1 cells after 48 hrs by SRB method. The format is functional, cell-based. The conditions noted are these: KB-V1, 48 h. In short, it runs like this:
as §1

Assay [4] concerns KB-V1. Nature of the assay: Reversal of P-glycoprotein-mediated multidrug resistance assessed as ratio of adriamycin IC50 for drug-resistant human KB-V1 cells to adriamycin IC50 for human drug-sensitive KB-3-1 cells at 10 uM after 48 hrs by SRB method. The format is cell-based. In short, it runs like this: as §2
In assay [5] the test system is KB-V1. As to the kind of experiment: Reversal of P-glycoprotein-mediated multidrug resistance assessed as ratio of IC50 for human KB-V1 cells to IC50 for human KB-V1 cells in presence of 100 nM vinblastine. It counts as cell-based. In short, it runs like this: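 KB-V1 cells given compound alone or with 100 nM vinblastine for 48 h. Growth read by SRB at 570 nm and IC50 taken against vehicle controls. Enhancement factor = IC50 in KB-V1 without VLB / IC50 with VLB. Mean ± S.D. of two experiments.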

A short description of assay [6]: Cytotoxicity against human KB31 cells after 48 hrs by SRB method. The format is functional, cell-based. The conditions noted are these: KB 3-1, 48 h. In short, it runs like this:
as §1

In assay [7] the test system is KB-V1. As to the kind of experiment: Reversal of P-glycoprotein-mediated multidrug resistance assessed as ratio of vinblastine IC50 for drug-resistant human KB-V1 cells to vinblastine IC50 for human drug-sensitive KB-3-1 cells at 10 uM after 48 hrs by SRB method. The format is cell-based. Summed up:
as §2

For the molecule `CC(=O)O[C@H]1[C@@H](OC(=O)c2ccccc2)C[C@@H](C)[C@]23OC(C)(C)[C@H](C[C@H](OC(=O)c4ccccc4)[C@]12C)[C@H]3OC(=O)c1ccccc1` [ORBICULIN G], the IC50 in assay [1] turned out to be 4.8 µM; in assay [3] it was 28.6 µM; in assay [6], 26.4 µM. For the same molecule, the Ratio IC50 in the assay with KB-V1 [2] amounted to 143; in the assay with KB-V1 [4], 153; in the assay on KB-V1 [5], 5.9; in the assay on KB-V1 [7], 168.

As to `CC(=O)OC[C@@]12[C@@H](OC(C)=O)CC[C@@H](C)[C@]13OC(C)(C)[C@H](C[C@@H]2OC(=O)c1ccccc1)[C@H]3OC(C)=O`, the half-maximal inhibitory concentration (IC50) in assay [1] was determined as 1 µM; in assay [3], 79.4 µM; in assay [6] it was 85.3 µM. For the same molecule, the Ratio IC50 with KB-V1 [2] was found to be 10; in the assay with KB-V1 [4], 5.5; in the assay on KB-V1 [5], 79.4; in the assay with KB-V1 [7], 12.9.

For `CC(=O)O[C@H]1C[C@@H](C)[C@]23OC(C)(C)[C@H](C[C@H](OC(=O)c4ccccc4)[C@]2(C)[C@H]1OC(C)=O)[C@H]3OC(=O)c1ccccc1` [ORBICULIN A], the IC50 in assay [1] turned out to be 0.4 µM; in assay [3] it was 32 µM; in assay [6] it was 31.6 µM. The Ratio IC50 with KB-V1 [2] was found to be 1.2; with KB-V1 [4], 3; in the assay on KB-V1 [5], 80; in the assay with KB-V1 [7], 0.9.

Consider `CC(=O)OC[C@]12[C@@H](OC(=O)c3ccccc3)C[C@@H]3[C@@H](OC(C)=O)[C@]1(OC3(C)C)[C@H](C)C[C@H](OC(=O)c1ccccc1)[C@@H]2OC(C)=O`, for which the concentration for half-maximal inhibition (IC50) in assay [1] was determined as 0.5 µM; in assay [3], 28.6 µM; in assay [6], 27.3 µM. Besides, the Ratio IC50 in the assay with KB-V1 [2] was 3.9; in the assay with KB-V1 [4], 1.4; with KB-V1 [5] it was 57.2; with KB-V1 [7] it was 2.7.

Turning to `CC(=O)O[C@H]1CC[C@@H](C)[C@]23OC(C)(C)[C@H](C[C@H](OC(=O)c4ccccc4)[C@]12C)[C@H]3OC(=O)c1ccco1` [ORBICULIN B], the values for the IC50 in assay [1], in assay [3] and in assay [6] were 19.6 µM, 246 µM and 268 µM, respectively. Further, the Ratio IC50 with KB-V1 [5] came out at 12.5.

On to `CC(=O)O[C@H]1C[C@@H](C)[C@]23OC(C)(C)[C@H](C[C@H](OC(=O)c4ccccc4)[C@]2(C)[C@H]1OC(C)=O)[C@H]3OC(=O)c1ccco1` [ORBICULIN E], for which the 50% inhibitory concentration (IC50) is 0.5 µM in assay [1], 33.1 µM in assay [3] and 28.3 µM in assay [6]. For the same molecule, the Ratio IC50 was determined as 2.6 with KB-V1 [2], 1.8 with KB-V1 [4], 66.2 in the assay on KB-V1 [5] and 1.6 with KB-V1 [7].

In the case of `CC(=O)O[C@H]1C[C@@H](C)[C@]23OC(C)(C)[C@H](C[C@H](OC(=O)c4ccccc4)[C@]2(C)[C@H]1OC(C)=O)[C@H]3OC(C)=O`, the half-maximal inhibitory concentration (IC50) in assay [1] was found to be 0.4 µM; in assay [3] it was 34.8 µM; in assay [6], 41.3 µM. In addition, the Ratio IC50 came out at 3.7 in the assay with KB-V1 [2], 8.3 with KB-V1 [4], 87 in the assay on KB-V1 [5] and 2.3 in the assay on KB-V1 [7].

With `CC(=O)O[C@H]1[C@@H](OC(=O)c2ccco2)C[C@@H](C)[C@]23OC(C)(C)[C@H](C[C@H](OC(=O)c4ccccc4)[C@]12C)[C@H]3OC(=O)c1ccco1` [ORBICULIN F], the IC50 in assay [1] came to 1.1 µM; in assay [3] it was 39.3 µM; in assay [6], 32.4 µM. In addition, the Ratio IC50 in the assay with KB-V1 [2] amounted to 11; with KB-V1 [4], 4.4; in the assay with KB-V1 [5], 35.7; with KB-V1 [7] it was 8.9.

In the case of `CC(=O)O[C@H]1CC[C@@H](C)[C@]23OC(C)(C)[C@H](C[C@H](OC(=O)c4ccccc4)[C@]12C)[C@H]3OC(=O)c1ccccc1`, the results for the IC50 in assay [1], in assay [3] and in assay [6] were 1.9 µM, 12.3 µM and 10.5 µM, respectively. In addition, the Ratio IC50 in the assay on KB-V1 [5] is 6.4.

Consider `CC(=O)O[C@H]1CC[C@@H](C)[C@]23OC(C)(C)[C@H](C[C@H](OC(=O)c4ccco4)[C@]12C)[C@H]3OC(=O)c1ccco1` [ORBICULIN D], for which the IC50 in assay [1] was 1.2 µM; in assay [3], 17.8 µM; in assay [6] it was 16.8 µM. Besides, in the assay on KB-V1 [5], the Ratio IC50 is 14.8.

As for `CC(=O)O[C@H]1CC[C@@H](C)[C@]23OC(C)(C)[C@H](C[C@H](OC(=O)c4ccco4)[C@]12C)[C@H]3OC(=O)c1ccccc1` [ORBICULIN C], the IC50 in assay [1] came out at 1 µM; in assay [3], 9.6 µM; in assay [6], 8.6 µM. For the same molecule, the Ratio IC50 in the assay with KB-V1 [5] stood at 9.6.
